Laboratory results published in ChEMBL document CHEMBL1129975, “Depsides and depsidones as inhibitors of HIV-1 integrase: discovery of novel inhibitors through 3D database searching” (J Med Chem, 1997).

Tests used:
[1] = biological target: T1, Human immunodeficiency virus type 1 integrase (Human immunodeficiency virus 1, UniProt Q7ZJM1); assay: Inhibitory concentration of compound against strand transfer of HIV-1 integrase in experiment 1&2
Method in brief: (§1)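 Purified recombinant HIV-1 integrase (200 nM final) preincubated with inhibitor for 30 min at 30 °C. Buffer: 25 mM MOPS pH 7.2, 7.5 mM MnCl2, 50 mM NaCl, 10% DMSO, 10% glycerol, 0.1 mg/mL BSA. Then 20 nM 5′-32P-labelled 21-mer blunt-end U5 LTR duplex was added for 1 h. Products were resolved on a denaturing 20% polyacrylamide/urea gel. IC50 was read from a percent-inhibition versus concentration plot.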

[2] = biological target: T1, Human immunodeficiency virus type 1 integrase; assay: Inhibitory concentration of compound against 3'-processing of HIV-1 integrase in experiment 1&2; method in brief: as §1
[3] = biological target: T1, Human immunodeficiency virus type 1 integrase; assay: Inhibitory concentration of compound against strand transfer of HIV-1 integrase in experiment 1
[4] = biological target: T1, Human immunodeficiency virus type 1 integrase; assay: Inhibitory concentration of compound against strand transfer of HIV-1 integrase in experiment 2
[5] = biological target: T1, Human immunodeficiency virus type 1 integrase; assay: Inhibitory concentration of compound against 3'-processing of HIV-1 integrase in experiment 2
[6] = biological target: T1, Human immunodeficiency virus type 1 integrase; assay: Inhibitory concentration of compound against 3'-processing of HIV-1 integrase in experiment 1
[7] = biological target: T2, Human immunodeficiency virus type 2 integrase (Human immunodeficiency virus 2, UniProt P89582); assay: Inhibitory concentration of compound against strand transfer of HIV- integrase
T2 sequence (P89582 whole entry): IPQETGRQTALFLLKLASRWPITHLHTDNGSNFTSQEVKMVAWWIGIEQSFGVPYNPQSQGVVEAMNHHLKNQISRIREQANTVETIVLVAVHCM
Method in brief: (§2)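 Integrase (200 nM final) preincubated with inhibitor for 30 min at 30 °C in pH 7.2 MOPS/HEPES buffer with 7.5 mM MnCl2, 10% DMSO, BSA and 2-mercaptoethanol. Then 20 nM 5′-32P-labeled 21-mer U5 LTR duplex was added for 1 h. Quenched with formamide/EDTA dye and run on denaturing 20% PAGE. IC50 read from a plot of % inhibition against drug concentration.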

[8] = biological target: T2, Human immunodeficiency virus type 2 integrase; assay: Inhibitory concentration of compound against 3' processing of HIV-2 integrase; method in brief: as §2
[9] = biological target: T1, Human immunodeficiency virus type 1 integrase; assay: Inhibitory concentration of compound against disintegration (reversal of strand transfer)of HIV-1 integrase
Method in brief: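 Disintegration run under the integrase assay conditions (200 nM enzyme preincubated 30 min at 30 °C in MnCl2/MOPS buffer, then 1 h with substrate). Substrate was a Y-shaped branched oligonucleotide mimicking a strand transfer product, 32P-labelled at the 5′ end of its 15-mer. The core-truncated mutant IN50-212 was used as enzyme. The 30-mer product was resolved on a denaturing 20% gel. IC50 was taken from a percent-inhibition plot.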

[10] = biological target: T2, Human immunodeficiency virus type 2 integrase; assay: Inhibitory concentration of compound against 3'-processing of HIV-2 integrase
[11] = biological target: T2, Human immunodeficiency virus type 2 integrase; assay: Inhibitory concentration of compound against strand transfer of HIV-2 integrase; method in brief: as §2
[12] = biological target: T2, Human immunodeficiency virus type 2 integrase

T1 sequence (Q7ZJM1 whole entry): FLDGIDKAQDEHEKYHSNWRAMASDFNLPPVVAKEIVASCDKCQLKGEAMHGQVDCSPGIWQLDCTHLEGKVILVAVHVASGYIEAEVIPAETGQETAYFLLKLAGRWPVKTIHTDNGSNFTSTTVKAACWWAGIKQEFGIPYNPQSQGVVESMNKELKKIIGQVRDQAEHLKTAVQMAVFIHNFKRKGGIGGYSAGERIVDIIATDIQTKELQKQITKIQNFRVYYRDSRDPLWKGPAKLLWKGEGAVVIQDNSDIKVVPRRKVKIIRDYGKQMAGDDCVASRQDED

Row | SMILES | IC50 [3] | IC50 [4] | IC50 [5] | IC50 [6] | also measured
1 | Cc1cc(Cc2cc(C)c(O)c(C(=O)O)c2)cc(C(=O)O)c1O |  |  |  |  | IC50 [1]: 68.5 µM; IC50 [2]: 61.8 µM
2 | O=C(O)c1ccccc1C(c1cc(Br)c(O)c(Br)c1)c1ccc(Br)c(O)c1Br (stereo not given) | 38.8 µM | 27.2 µM | 25.6 µM | 43.7 µM | 
3 | Cc1cc(C(O)(c2cc(C)c(O)c(C(=O)O)c2)c2cc(C)c(O)c(C(=O)O)c2)cc(C(=O)O)c1O | 21.8 µM | 23 µM | 32.8 µM | 35.8 µM | 
4 | C[C@@](O)(/C=C/[C@H]1CC=CC(=O)O1)[C@@H](C[C@@H](O)C=CC=C/C=C/CO)OP(=O)(O)O [FOSTRIECIN] | 12.8 µM | 52.7 µM | 118 µM | 41.3 µM | 
5 | O=C(NO)c1cc(O)c(O)c(O)c1 | 0.5 µM | 1.6 µM | 3.2 µM | 1.1 µM | IC50 [7]: 1.6 µM; IC50 [8]: 1.6 µM
6 | O=C(c1ccc(O)cc1O)C1C(c2ccc(O)cc2)OC(c2ccc(O)cc2)C1C(=O)c1ccc(O)cc1O (stereo not given) | 143 µM | 129 µM | 169 µM | 165 µM | 
7 | CCCCCC(=O)Cc1cc(O)cc2c1C(=O)Oc1cc(O)c(C(=O)O)c(CCCCC)c1O2 [PHYSODIC ACID] |  |  |  |  | IC50 [9]: 32.5 µM; IC50 [1]: 30.9 µM; IC50 [2]: 38.5 µM
8 | CC(=O)C1=C(NNC(=O)c2ccccn2)[C@@]2(C)C(=CC1=O)Oc1c(C(C)=O)c(O)c(C)c(O)c12 | 48.5 µM | 55 µM | 60.8 µM | 73 µM | IC50 [9]: 39 µM
9 | O=C(O)c1ccc(C(=O)O)c2c(C(=O)O)ccc(C(=O)O)c12 | 176 µM | 182 µM | 174 µM | 122 µM | 
10 | CCCCCc1cc2cc(O)cc(Oc3c(O)cc(O)c(C(=O)O)c3CCCCC)c2c(=O)o1 | 45.7 µM |  |  | 52.2 µM | IC50 [9]: 35 µM
11 | CCOC(=O)c1cnc(NCCCNc2ncc(C(=O)OCC)c(=O)[nH]2)[nH]c1=O | 16.7 µM | 7.9 µM | 11.6 µM | 12.8 µM | 
12 | CCCCCc1cc(O)cc2c1Oc1cc(O)cc(C(=O)CCCC)c1C(=O)O2 | 39.2 µM | 28.1 µM | 42.2 µM | 59.9 µM | 
13 | O=C(O)c1cnc2c(ccc3ncc(C(=O)O)c(O)c32)c1O | 9.8 µM | 6.1 µM | 6.1 µM | 7.6 µM | 
14 | O=C1C(O)=C(c2ccccc2)C12CSC1(CS2)C(=O)C(O)=C1c1ccccc1 (stereo not given) | 172 µM | 54.8 µM | 60 µM | 132 µM | 
15 | Cc1cc(C(c2cc(C)c(O)c(C(=O)O)c2)c2cc(C)c(O)c(C(=O)O)c2)cc(C(=O)O)c1O | 16.7 µM | < 23.4 µM | < 23.4 µM | 20.4 µM | 
16 | O=C(/C=C/c1ccc(O)c(O)c1)O[C@H]1[C@H](O)C[C@](O)(C(=O)O)C[C@H]1OC(=O)/C=C/c1ccc(O)c(O)c1 | 0.6 µM | 0.7 µM | 0.7 µM | 1.3 µM | IC50 [10]: 0.5 µM; IC50 [11]: 0.5 µM
17 | Cc1cc(O)c(C=O)c2c1C(=O)Oc1c(C)c(O)c(C(=O)O)c(C)c1O2 |  |  |  |  | IC50 [9]: 33.5 µM; IC50 [1]: 6.5 µM; IC50 [2]: 4.6 µM
18 | COc1cc(C)c2c(c1C=O)Oc1c(c(C)c(O)c3c1C(O)OC3=O)OC2=O (stereo not given) [STICTIC ACID] | 2.6 µM | 1.9 µM | 2.9 µM | 4.4 µM | IC50 [9]: 11.7 µM

Row | SMILES | IC50 [3] | IC50 [4] | IC50 [5] | IC50 [6] | also measured
19 | O=[N+]([O-])c1cccc(/C=N/CCN2CCN(CC/N=C/c3cccc([N+](=O)[O-])c3O)C2c2cccc([N+](=O)[O-])c2O)c1O | 36.7 µM | 49.5 µM | 60.8 µM | 52.7 µM | 
20 | Cc1cc(O)c(C=O)c2c1C(=O)Oc1c(COC(=O)/C=C/C(=O)O)c(O)c(C(=O)O)c(C)c1O2 [FUMARPROTOCETRARIC ACID] |  | 7.3 µM |  |  | IC50 [1]: 4.6 µM; IC50 [2]: 4.9 µM
21 | O=C(Nc1ccc(C(=O)O)c(O)c1)c1ccc(C(=O)Nc2ccc(O)c(C(=O)O)c2)cc1 | 16.3 µM | 20 µM | 25.2 µM | 23.6 µM | 
22 | Cc1cc(O)c(C=O)c2c1C(=O)Oc1c(CO)c(O)c3c(c1O2)C(O)OC3=O (stereo not given) [SLAZINIC ACID] | 12.6 µM | 6.2 µM | 16 µM | 19 µM | 
23 | Nc1cc(C(=O)O)c(-c2cc(O)c(N)cc2C(=O)O)cc1O | 234 µM |  |  | 212 µM | 
24 | CC(=O)C1=C(O)C=C2Oc3c(C(C)=O)c(O)c(C)c(O)c3[C@@]2(C)C1=O [(+)-USNIC ACID] |  |  |  |  | IC50 [9]: 133 µM; IC50 [1]: 124 µM; IC50 [2]: 126 µM
25 | COC(=O)c1c(C)c2c(c(C)c1O)OC(=O)c1c(C)cc(O)c(C=O)c1O2 |  |  |  |  | IC50 [9]: 26 µM; IC50 [1]: 4.4 µM; IC50 [2]: 5.4 µM
26 | O=C(NC(Cc1ccc(O)c(O)c1)C(=O)OCc1ccccc1)c1ccc([N+](=O)[O-])cc1 (stereo not given) | 55.4 µM | 76.6 µM | 253 µM | 163 µM | 
27 | Cc1ncc(COP(=O)(O)O)c(C2NC(C(=O)O)CS2)c1O (stereo not given) | 93.4 µM | 31.7 µM | 75.1 µM | 91.7 µM | 
28 | Cc1c2cc(O)c(=O)cc-2oc2cc(O)c(O)cc12 | 1.1 µM | 0.9 µM | 1.5 µM | 1.1 µM | IC50 [10]: 2.3 µM; IC50 [12]: 1.5 µM
29 | COC(=O)c1c(C)cc(OC(=O)c2c(C)cc(O)c(C=O)c2O)c(C)c1O [ATRANORIN] | 36 µM | 44 µM | 62.4 µM | 61 µM | IC50 [9]: 128 µM
30 | COc1cc(C)c2c(c1C)OC(=O)c1c(C)c(Cl)c(O)c(C=O)c1O2 | 1.6 µM | 2.7 µM | 2.7 µM | 2.2 µM | IC50 [9]: 12.8 µM
31 | O=C1OC2C(O)COC2(O)C1(O)Cc1cc(O)c(O)c(Br)c1Br (stereo not given) | 50.2 µM | 24.3 µM | 28.7 µM | 64.7 µM | 
32 | CCN(CC)c1ccc(Cc2ccc(N(C)C)c(Cl)c2)cc1 | 45.8 µM | 38.6 µM | 78.6 µM | 61.8 µM | 
33 | COc1cc(C(=O)O)c2c(c1C)OC(=O)c1c(C)cc(O)c(C=O)c1O2 [PSOROMIC ACID] | 5.3 µM | 12.3 µM | 15.1 µM | 17 µM | 
34 | O=C(O)c1cc(/N=N\c2ccccc2C(=O)O)ccc1O | 116 µM | 224 µM | 211 µM | 116 µM | 
35 | O=C(/C=C/c1ccc(O)c(O)c1)O[C@@H]1C[C@](O)(C(=O)O)C[C@@H](O)[C@H]1O (single isomer, unassigned) [CHLOROGENIC ACID] | 45.8 µM | 31.3 µM | 58.2 µM | 87.8 µM | 
